TRPC6 act: mouse TRPC6 channel activation | 310,000 compounds, 0.13% hits | HEK293-TRPC6 membrane potential dye fluorescence; stronger effect = higher value | Q61143 | B-score at 10 µM;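 active means B-score of the integrated fluorescence ratio above library mean plus 3 SD, and starting fluorescence ratio within library mean plus 5 SD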;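 further: higher score means more depolarization so channel activation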
TRPC4 act: TRPC4 (mouse) channel activation; HEK293 TRPC4beta/mu-opioid, Fluo4 calcium fluorescence; stronger effect = higher value; B-score at 10 µM; 310,000 compounds, 0.49% hits; AID 2237;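 active means B-score above 5 SD of library B-scores, and initial fluorescence ratio not above library mean plus 5 SD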;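 further: positive B-score marks a calcium rise read as TRPC4 activation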
Target sequence (Q9QUQ5 whole entry, looked up): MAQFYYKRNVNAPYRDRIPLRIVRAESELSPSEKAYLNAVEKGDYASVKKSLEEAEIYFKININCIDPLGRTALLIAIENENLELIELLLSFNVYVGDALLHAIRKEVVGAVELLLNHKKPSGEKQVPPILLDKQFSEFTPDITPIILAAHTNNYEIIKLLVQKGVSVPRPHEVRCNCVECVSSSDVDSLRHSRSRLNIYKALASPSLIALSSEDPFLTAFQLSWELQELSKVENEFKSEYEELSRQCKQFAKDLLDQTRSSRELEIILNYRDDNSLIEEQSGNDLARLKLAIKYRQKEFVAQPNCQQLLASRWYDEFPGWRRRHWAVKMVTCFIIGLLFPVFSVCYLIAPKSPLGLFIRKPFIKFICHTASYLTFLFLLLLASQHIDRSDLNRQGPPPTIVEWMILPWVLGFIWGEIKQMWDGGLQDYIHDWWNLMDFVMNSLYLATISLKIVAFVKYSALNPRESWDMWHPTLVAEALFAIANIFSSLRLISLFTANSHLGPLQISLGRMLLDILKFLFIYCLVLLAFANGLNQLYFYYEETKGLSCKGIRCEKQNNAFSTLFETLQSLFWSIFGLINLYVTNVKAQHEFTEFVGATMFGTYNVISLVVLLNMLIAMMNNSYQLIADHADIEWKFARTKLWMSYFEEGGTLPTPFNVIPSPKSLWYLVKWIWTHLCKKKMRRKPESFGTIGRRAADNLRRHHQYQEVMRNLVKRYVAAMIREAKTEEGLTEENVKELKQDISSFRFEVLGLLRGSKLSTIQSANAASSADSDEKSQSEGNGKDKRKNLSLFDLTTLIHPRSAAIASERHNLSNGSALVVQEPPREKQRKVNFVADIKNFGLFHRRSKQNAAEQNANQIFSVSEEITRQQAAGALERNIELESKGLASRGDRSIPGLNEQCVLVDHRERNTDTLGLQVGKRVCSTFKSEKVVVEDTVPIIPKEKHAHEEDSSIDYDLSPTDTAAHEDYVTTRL
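Material: TRPC4beta and mu-opioid receptor HEK293 stable cells | Incubation: 45 min room-temperature Fluo4 loading, 110 s read | Detection: Kinetic Fluo4 calcium fluorescence | Measure: Integrated baseline-normalised fluorescence ratio, converted to per-well B score | Benchmarks: Low control buffer alone, high control maximal DAMGO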
TRPC4 PAM: TRPC4 (mouse) allosteric potentiation. HEK293 TRPC4beta/mu-opioid, DAMGO EC20, Fluo-4 Ca2+ flux; stronger effect = higher value. B-score at 10 µM. 310,000 compounds, 0.42% hits. AID 2227. Q9QUQ5;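 active means B-score of calcium response area above 5 SD of library B-scores, with initial fluorescence ratio within 5 SD of library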
TRPC4 inh: TRPC4 (mouse) channel inhibition; Q9QUQ5; HEK293 TRPC4beta/mu-opioid, DAMGO-evoked Fluo4 calcium flux; stronger effect = lower value; 300,000 compounds, 0.39% hits; B-score at 10 µM;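 active means B-score over 3 SD under the library average, no early fluorescence shift, positive overall ratio signal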
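Signal: kinetic Fluo4 fluorescence imaging of calcium influx. Material: stable TRPC4beta/mu-opioid receptor HEK293 cells. Probe or stimulus: DAMGO in two steps, submaximal then maximal.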
Platelet DG rel: platelet dense granule release activity. human platelet-rich plasma, SFLLRN dense granule ATP release, luminescence. inhibition, %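 (compounds screened at 7.5 µM in platelet-rich plasma)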. 300,000 compounds, 0.22% hits. AID 1663;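 active means mean replicate score, as percent of positive control, at or above 50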
TRPC6 inhibitor: mouse TRPC6 channel inhibition; HEK293-TRPC6, membrane potential dye, ACh-evoked depolarization; stronger effect = lower value; AID 2553; Q61143; 310,000 compounds, 1.1% hits; B-score at 10 µM;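 active means B-score under library mean minus 3 SD, initial fluorescence not abnormally high, positive integrated signal ratio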;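 further: B-score derived from integrated fluorescence ratio over the kinetic read; more negative B-score means stronger inhibition of depolarization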
TRPC4 spec 2: mouse TRPC4 off-target activity of TRPC6 inhibitors, second screen | HEK293 TRPC4/MOR, membrane potential dye fluorescence; channel activated by saturating DAMGO dose | AID 2776 | 920 compounds, 42% hits | shares compounds with TRPC6 inhibitor | inhibition, % at 10 µM;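 active means compounds whose fluorescence signal differed from control wells by over 3 SD, either direction, in both duplicate plates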
TRPC4 spec: mouse TRPC4 off-target activity of TRPC6 inhibitors | shares compounds with TRPC6 inhibitor | HEK293 TRPC4/mu-opioid, membrane potential fluorescence | AID 2777 | activity change, negative = inhibition, % at 10 µM | 920 compounds, 61% hits;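 active means rise or fall in signal beyond 3 SD of buffer-only wells in both replicate plates, either sign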;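 further: integrated kinetic ratio of fluorescence range over baseline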
HEK293 MPD ctr 2-1: parental HEK293 nonspecific activity of TRPC6 inhibitors, second screen; signal change vs control, % at 10 µM; parental HEK293 membrane potential dye fluorescence; maximal acetylcholine challenge after compound addition; 920 compounds, 31% hits; shares compounds with TRPC6 inhibitor; AID 2779;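 active means membrane potential signal moving either way by over 3 SD of the maximum-effect control, in both duplicate plates, meaning non-specific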
HEK293 MPD ctr-1: checks TRPC6 inhibitor effects in parental HEK293 cells; 920 compounds, 60% hits; parental HEK293 membrane potential dye fluorescence; AID 2780; membrane potential signal change, % at 10 µM; shares compounds with TRPC6 inhibitor;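 active means membrane potential signal shifting up or down by more than 3 SD of buffer-only wells, on both duplicate plates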
HEK293 MPD ctr-2: checks TRPC6 modulator effects in parental HEK293 cells. AID 488924. membrane potential dye fluorescence. membrane potential signal change, % at 10 µM. 2,400 compounds, 51% hits. shares compounds with TRPC6 inhibitor;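 active means membrane potential signal moves up or down beyond 5 SD from buffer-only wells, on both duplicate plates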
HEK293 MPD ctr 2-2: parental HEK293 nonspecific activity of TRPC6 modulators, second screen | membrane potential dye fluorescence; after compound, maximal acetylcholine stimulation | inhibition, % at 10 µM | 2,400 compounds, 14% hits | shares compounds with TRPC6 inhibitor;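 active means membrane potential signal drops by more than 5 SD from the mean control signal, in both duplicate plates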
TRPC4/MOR mod: selectivity of TRPC6 modulators against mouse TRPC4; shares compounds with TRPC6 inhibitor; HEK293 TRPC4/mu-opioid, membrane potential fluorescence; percent change from control (negative = decrease, positive = increase), % at 10 µM; 2,400 compounds, 69% hits;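 active means membrane potential signal moved up or down beyond 5 SD of buffer control wells, in both duplicate plates, actives on both sides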
TRPC4/MOR inh 2: second selectivity test of TRPC6 modulators against mouse TRPC4. shares compounds with TRPC6 inhibitor. HEK293 TRPC4/mu-opioid, membrane potential dye fluorescence; stimulated with maximal-effect DAMGO. inhibition, % at 10 µM. 2,400 compounds, 55% hits. AID 488928;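 active means drop in membrane potential signal beyond 5 SD of the control wells in both duplicate plates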;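 further: TRPC4 counter screen for TRPC6 hits run under conditions tuned for TRPC6 not TRPC4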
TRPC6 block conf: mouse TRPC6 inhibitor confirmation; shares compounds with TRPC6 inhibitor; HEK293-TRPC6, membrane potential dye, ACh-evoked depolarization; inhibition, % at 10 µM; 3,300 compounds, 43% hits; AID 488960;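 active means fluorescence ratio falls more than 5 SD below the full-stimulation control mean, in both duplicate runs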;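 further: integrated fluorescence ratio of peak minus minimum over baseline after agonist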
TRPC6 act confirm: confirmation of mouse TRPC6 activators; 2,800 compounds, 11% hits; activation, % at 10 µM; HEK293-TRPC6 membrane potential dye fluorescence, FDSS; AID 488961; shares compounds with TRPC6 inhibitor;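 active means ratio signal rise beyond 5 SD above unstimulated control wells' mean, seen in both duplicate runs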
Hits are given with their value; 0 = inactive; - = no result given. Compounds with a hit are over-represented: about 2.5% of the library has one in this group of screens.

SMILES | TRPC6 act | TRPC4 act | TRPC4 PAM | TRPC4 inh | Platelet DG rel | TRPC6 inhibitor | TRPC4 spec 2 | TRPC4 spec | HEK293 MPD ctr 2-1 | HEK293 MPD ctr-1 | TRPC6 block conf | TRPC6 act confirm | others
C=C(C)CSc1nc2sc3c(c2c(=O)n1C1CCCCC1)CCN(C)C3 | 0 | 0 | 0 | 0 | 0 | -7.53 | - | - | - | - | 0 | 0 | HEK293 MPD ctr-2=0;HEK293 MPD ctr 2-2=0;TRPC4/MOR mod=-20.0%;TRPC4/MOR inh 2=0
CC(C)N1CC23C=CC(O2)C(C(=O)OCc2ccccc2)C3C1=O (stereo unspecified) | 0 | 0 | 0 | 0 | 0 | 0 | - | - | - | - | - | -
O=c1c2ccccc2[nH]c(=S)n1CCCN1CCC(Cc2ccccc2)CC1 | 0 | 0 | 0 | 0 | 0 | -5.91 | - | - | - | - | 56.5% | 0 | HEK293 MPD ctr-2=0;HEK293 MPD ctr 2-2=0;TRPC4/MOR mod=-10.5%;TRPC4/MOR inh 2=79.5%
Cc1ccc(-c2nc(C(=O)NCCCN(C)C)cc3c2[nH]c2ccccc23)cc1 | 0 | 0 | 0 | 0 | 0 | -9.8 | 30% | -21% | 30% | -255% | 78% | 0
Cc1nn(C)c(C(=O)N/N=C/c2ccc(C(F)(F)F)cc2)c1[N+](=O)[O-] | 0 | 0 | 0 | 0 | 0 | -5.8 | - | - | - | - | 0 | 0 | HEK293 MPD ctr-2=0;HEK293 MPD ctr 2-2=0;TRPC4/MOR mod=-14%;TRPC4/MOR inh 2=0
CC(C)(C)NC(=S)NCC1CC1 | 0 | 0 | 0 | 0 | 0 | 0 | - | - | - | - | - | -
Cc1ccc2c(ccn3cc4c(c(=O)n(C)c(=O)n4C)c23)c1 | 0 | 0 | 0 | 0 | 0 | -7.2 | 0 | -25% | 0 | -325% | 0 | 0
CC(C)(O)C#Cc1ccc(CN2CCN(C3CCCCC3)C(CCO)C2)s1 (stereo unspecified) | 0 | 0 | 0 | 0 | 0 | -7.4 | 0 | 0 | 0 | 0 | 0 | 0
COc1cc([C@H]2c3[nH]c4ccccc4c3C[C@H]3C(=O)N4[C@@H](c5cc(OC)c(OC)c(OC)c5)c5[nH]c6ccccc6c5C[C@H]4C(=O)N23)cc(OC)c1OC | 0 | 0 | 0 | 0 | 0 | 0 | - | - | - | - | - | -
CCOc1ccc2c(C)nc(NC3=NC(C)(C)C=C(C)N3)nc2c1 | 0 | 0 | 0 | -9 | 0 | -5.1 | - | - | - | - | 0 | 0 | HEK293 MPD ctr-2=0;HEK293 MPD ctr 2-2=0;TRPC4/MOR mod=0;TRPC4/MOR inh 2=0
Cc1ccc(-n2cc(CN3CCC(CO)(Cc4ccccc4)CC3)cn2)cc1 | 0 | 0 | 0 | 0 | 0 | 0 | - | - | - | - | - | -
CNC(=O)NC(=O)COc1ccc2oc3c(c2c1)CCCC3 | 0 | 0 | 0 | 0 | 0 | 0 | - | - | - | - | - | -
Cc1nc2ccccc2n1C(=O)N(C)C | 0 | 0 | 0 | 0 | 0 | 0 | - | - | - | - | - | -
CCc1ccc(NC(=O)C2CCN(S(=O)(=O)c3cnc[nH]3)CC2)cc1 | 0 | 0 | 0 | 0 | 0 | 0 | - | - | - | - | - | -
COCCCNCCCOc1ccc(C(C)(C)c2ccccc2)cc1 | 0 | 0 | 0 | 0 | 0 | 0 | - | - | - | - | - | -
CN(C)N(Cc1ccccc1)C(=O)C(O)(c1ccccc1)c1ccccc1 | 0 | 0 | 0 | 0 | 0 | 0 | - | - | - | - | - | -

Screens from PubChem BioAssay.
